Assay results published in ChEMBL document CHEMBL1125175, “Synthesis and DNA-binding properties of polyamine analogues” (J Med Chem, 1991).

Legend:
[1] = test system: Calf thymus DNA; assay: Ability to displace ethidium bromide from calf thymus DNA; format: nucleic-acid assay, Bos taurus
Procedure, shortened: (§1)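 Fluorescence displacement. Ethidium bromide 1.6 μM final in 2 mM HEPES, 10 μM EDTA, 9.4 mM NaCl, pH 7.0, then DNA added at 2 μM final (DNA phosphate): calf thymus DNA, poly(dA-dT)·poly(dA-dT) or poly(dG-dC)·poly(dG-dC). Excitation 546 nm, emission 598 nm. Analogue titrated in aliquots. IC50 is the concentration halving ethidium–DNA fluorescence. Trial-to-trial variability generally <5%.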

[2] = test system: HeLa; assay: Ability to cause aggregation of purified HeLa cell DNA; format: functional; details: Homo sapiens
Procedure, shortened: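 HeLa DNA labelled via 3-day culture with 4 μCi [³H]thymidine, then phenol/chloroform extracted. 1.5 μg DNA (~20000 cpm) plus analogue at various concentrations in buffer of 25 mM Tris, 4.5 mM KCl, 3 mM MgCl₂, pH 7.6. Incubated 10 min at 37 °C, then centrifuged 2.5 min and supernatant counted.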

[3] = test system: HeLa; assay: Ability to inhibit 50% growth of HeLa cells; format: functional, cell-based; details: Homo sapiens
Procedure, shortened: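 HeLa cells grown 2 days, then counted to set the baseline. Analogues added in complete medium for a further 2 days, then cells counted. Growth increase compared with untreated controls. IC50 is the concentration giving a 50% decrease in growth relative to controls.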

[4] = test system: Nucleic Acid; assay: Ability to displace ethidium bromide from double stranded synthetic poly (dG-dC); format: nucleic-acid assay; procedure, shortened: as §1
[5] = test system: Nucleic Acid; assay: Ability to displace ethidium bromide from double stranded synthetic Poly (dA-dT); format: nucleic-acid assay; procedure, shortened: as §1

| SMILES | IC50 [1] [µM] | IC50 [2] [µM] | IC50 [3] [µM] | IC50 [4] [µM] | IC50 [5] [µM] |
| --- | --- | --- | --- | --- | --- |
| CCNCCCNCCCCCCCCNCCCNCC | 15 | 150 | 200 | 19.5 | 3.9 |
| CCCCNCCCNCCCCCCCCNCCCNCCCC | 20 | 340 | > 500 | 40 | 4.2 |
| CCCNCCCNCCCCCCCCNCCCNCCC | 17 | 220 | > 500 | 25 | 3.8 |
| NCCCNCCCCCCCCNCCCN | 4.9 | 35 | 50 | 7.8 | 3.8 |
| NCCCCSCCCN | 1450 | > 15000 | 350 |  |  |
| c1ccc(CNCCCNCCCCCCCCNCCCNCc2ccccc2)cc1 | 13 | 300 | 15 | 32 | 4.2 |
| CC(N)CCNCCCCCCCCNCCC(C)N (configuration not stated) | 7.5 |  |  | 12.5 | 4.2 |
| CC(CCN)NCCCCCCCCNC(C)CCN (configuration not stated) | 7 | 180 | 100 | 12.6 | 3.6 |
| NCCCNCC(F)(F)CN | > 10000 |  |  |  |  |
| NCCCNCCCC(F)(F)NCCCN | 140 | 2500 |  |  |  |
| c1ccc(CNCCCNCCCCCCCNCCCNCc2ccccc2)cc1 | 6 | 150 | 5 | 31 | 4.6 |
| c1ccc(CNCCCNCCCCCCCCCCNCCCNCc2ccccc2)cc1 | 33 | 400 | 1 | 26 | 3.1 |
| C=C(CNC)CNCCCCCCCCNCC(=C)CNC | 19.1 |  | 125 | 30 | 4.5 |
| CNCC(C)CNCCCCCCCNCC(C)CNC (configuration not stated) | 12.8 |  | > 500 | 20 | 4.5 |
| NCCCNCC(F)(F)CCN | 275 | 3100 | 150 |  |  |
| NCCCNCCCCCCCCCCNCCCN | 8 | 170 | 10 | 11 | 4.2 |
| c1ccc(CNCCCNCCCCCCCCCNCCCNCc2ccccc2)cc1 | 31 | 200 | 10 | 24.5 | 2.9 |
| c1ccc(CNCCCNCCCCCCNCCCNCc2ccccc2)cc1 | 5.5 | 85 | 60 | 25 | 10 |
| NCCCNCCCC1CCC(CCCNCCCN)CC1 (configuration not stated) | 7.5 |  | 90 |  |  |
| NCCCNCCCc1ccc(CCCNCCCN)cc1 | 5 | 250 | 160 |  |  |
| NCC(O)CNCCCCCCCCNCC(O)CN (configuration not stated) | 5.2 | 200 |  | 27 | 4.3 |
| c1ccc(CCCNCCCNCCCCCCCNCCCNCCCc2ccccc2)cc1 | 7.5 | 100 | 20 | 12 | 4.7 |
| NCC(=O)CNCCCCCCCCNCC(=O)CN | 8.2 | 400 |  | 18 | 10.5 |
| c1ccc(CNCCNCCCCCCCCCCNCCNCc2ccccc2)cc1 | 600 | > 8000 | 2 | 1600 | 700 |
| c1ccc(CNCCCCNCCCCCCCCNCCCCNCc2ccccc2)cc1 | 12 | 105 | > 500 | 20 | 3.4 |

| SMILES | IC50 [1] [µM] | IC50 [2] [µM] | IC50 [3] [µM] | IC50 [4] [µM] | IC50 [5] [µM] |
| --- | --- | --- | --- | --- | --- |
| NCCCNC(F)(F)CCCN | 875 | 7000 |  | 900 | 1000 |
| NCC(O)CNCCCCCCCNCC(O)CN (configuration not stated) | 4.9 | 110 |  | 23 | 4.5 |
| c1ccc(CNCCCCNCCCCCCCNCCCCNCc2ccccc2)cc1 | 10 | 95 | > 500 | 20 | 3.2 |
| NCCCNCCCCCCCCCNCCCN | 12 |  | 30 | 16 | 4.5 |
| CNC(C)CCNCCCCCCCNCCC(C)NC (configuration not stated) | 6.5 | 100 |  | 15 | 5 |
| c1ccc(CCNCCCNCCCCCCCNCCCNCCc2ccccc2)cc1 | 8 | 85 | 20 | 10.7 | 2.8 |
| NCCCc1ccc(CCCN)cc1 | 400 | 3000 | 400 |  |  |
| NCCCNCCCCCCCNCCCN | 3.8 | 37 | 200 | 5.4 | 2.6 |
| CCCNCCCNCCCCCCCNCCCNCCC | 10 | 250 | 300 | 20.5 | 3.8 |
| c1ccc(CNCCNCCCCCCNCCNCc2ccccc2)cc1 | 800 | 2400 | 75 |  |  |
| CCNCCCNCCCCCCCNCCCNCC | 11 | 200 | 100 | 20 | 4 |
| c1ccc(CNCCCNCCCCCNCCCNCc2ccccc2)cc1 | 12 |  | 80 | 22 | 4.5 |
| c1ccc(CNCCCNCCCCNCCCNCc2ccccc2)cc1 | 10 | 40 | 10 | 17 | 4.9 |
| CC(CN)CNCCCCCCCNCC(C)CN (configuration not stated) | 8 |  | > 500 | 10.5 | 3 |
| CNCCCNCCCCCCCNCCCNC | 6 | 150 | 500 | 11 | 3.5 |
| c1ccc(NCCCNCCCCCCCNCCCNc2ccccc2)cc1 | 80 |  |  |  |  |
| C/C=C(\CNC)CNCCCCCCCNC/C(=C/C)CNC | 12 |  | > 500 | 34.5 | 5 |
| c1ccc(CNCCNCCCCCCCCNCCNCc2ccccc2)cc1 | 130 | 750 | 20 | 100 | 40 |
| c1ccc(CNCCNCCCCCCCNCCNCc2ccccc2)cc1 | 600 | 600 | 60 | 316 | 170 |
| CNC/C(=C\Cl)CNCCCCCCCNC/C(=C/Cl)CNC | 12 |  | 125 | 34.5 | 5 |
| NCCCNCCCN [NORSPERMIDINE] | 220 | 3000 | 100 | 370 | 140 |
| NCCCCN [PUTRESCINE] | 4500 | 12000 | 8000 | 5200 | 5100 |
| NCCCCNCCCN [SPERMIDINE] | 130 | 1500 | 100 | 300 | 110 |
| NCCCNCCCCNCCCN [SPERMINE] | 4.3 | 70 | 50 | 6 | 2.8 |
